Converted amounts (≈) assume the structure as drawn.
How the values were obtained:
MDA-MB-435 = assay: Cytotoxicity against human MDA-MB-435 cells for 72 hrs by MTT assay; format: functional, cell-based; conditions: MDA-MB-435, 72 h
Summary of the method: (§1)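 Cells kept in RPMI 1640 with 10% fetal bovine serum, 2 mM glutamine, 100 U/mL penicillin and streptomycin, at 37 °C under 5% CO₂. Compounds were dissolved in DMSO and diluted with water to 1 mg/mL, then incubated with cells for 72 h. Growth was read by MTT, with doxorubicin as positive control. IC₅₀ is the concentration giving 50% growth inhibition, in triplicate.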

HL-60 = assay: Cytotoxicity against human HL60 cells for 72 hrs by MTT assay; format: functional, cell-based; conditions: HL-60, 72 h; summary of the method: as §1
HCT-8 = assay: Cytotoxicity against human HCT8 cells for 72 hrs by MTT assay; format: functional, cell-based; conditions: HCT-8, 72 h; summary of the method: as §1
SF-295 = assay: Cytotoxicity against human SF295 cells for 72 hrs by MTT assay; format: functional, cell-based; conditions: SF-295, 72 h; summary of the method: as §1
[1] = Toxicity against mouse erythrocytes assessed as hemolysis after 30 mins by spectrometric analysis; format: cell-based, Erythrocyte
Summary of the method: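 Used a 2% mouse erythrocyte suspension in 0.85% NaCl with 10 mM CaCl₂. Compounds (DMSO stock diluted in water) were tested across a graded range, 30 min at room temperature, then centrifuged. Released hemoglobin in the supernatant was read at 540 nm. DMSO was the negative control and 1% Triton X-100 the positive control. EC₅₀ = effective concentration.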

| Structure (SMILES) | IC50 (MDA-MB-435) [µg/mL] | IC50 (HL-60) [µg/mL] | IC50 (HCT-8) [µg/mL] | IC50 (SF-295) [µg/mL] | EC50 at 30 min [1] [µg/mL] |
| --- | --- | --- | --- | --- | --- |
| O=c1c2c[nH]c3ccc(F)cc3c-2nn1-c1nc2ccccc2s1 | > 5 | > 5 | > 5 | > 5 | > 250 |
| Cc1ccc2[nH]cc3c(=O)n(-c4nc5ccccc5s4)nc-3c2c1 | 2.3 (≈ 6.92 µM) | > 5 | 4.1 (≈ 12.3 µM) | 4.5 (≈ 13.5 µM) | > 250 |
| O=c1c2c[nH]c3ccc(Br)cc3c-2nn1-c1nc2ccccc2s1 | 1.6 (≈ 4.03 µM) | 3 (≈ 7.55 µM) | > 5 | 4.1 (≈ 10.3 µM) | > 250 |
| COc1ccc2[nH]cc3c(=O)n(-c4nc5ccccc5s4)nc-3c2c1 | > 5 | > 5 | > 5 | > 5 | > 250 |
| O=c1c2c[nH]c3ccc(Cl)cc3c-2nn1-c1nc2ccccc2s1 | > 5 | > 5 | > 5 | > 5 | > 250 |
| O=c1c2c[nH]c3ccccc3c-2nn1-c1nc2ccccc2s1 | > 5 | > 5 | > 5 | > 5 | > 250 |
| O=c1c2c[nH]c3ccc([N+](=O)[O-])cc3c-2nn1-c1nc2ccccc2s1 | > 5 | > 5 | > 5 | > 5 | > 250 |
| COc1cccc2c1C(=O)c1c(O)c3c(c(O)c1C2=O)C[C@@](O)(C(=O)CO)C[C@@H]3O[C@H]1C[C@H](N)[C@H](O)[C@H](C)O1 [DOXORUBICIN] | 0.69 (≈ 1.27 µM) | 0.03 (≈ 0.0552 µM) | 0.06 (≈ 0.11 µM) |  |  |
